Results: ChEMBL document CHEMBL2434855, “Aggrecanase-2 inhibitors based on the acylthiosemicarbazide zinc-binding group” (Eur J Med Chem, 2013)

Tests used:
[1] = biological target: T1, A disintegrin and metalloproteinase with thrombospondin motifs 5 (Homo sapiens, UniProt Q9UNA0); assay: Inhibition of human recombinant ADAMTS-5 using QTVTWPDMELPLPRNITEGEARGSVIL-TVKPIFEVSPSPL(biotinyl)K as substrate incubated 10 mins prior to substrate addition measured after 3 hrs by spectrophotometry
T1 sequence (Q9UNA0 whole entry): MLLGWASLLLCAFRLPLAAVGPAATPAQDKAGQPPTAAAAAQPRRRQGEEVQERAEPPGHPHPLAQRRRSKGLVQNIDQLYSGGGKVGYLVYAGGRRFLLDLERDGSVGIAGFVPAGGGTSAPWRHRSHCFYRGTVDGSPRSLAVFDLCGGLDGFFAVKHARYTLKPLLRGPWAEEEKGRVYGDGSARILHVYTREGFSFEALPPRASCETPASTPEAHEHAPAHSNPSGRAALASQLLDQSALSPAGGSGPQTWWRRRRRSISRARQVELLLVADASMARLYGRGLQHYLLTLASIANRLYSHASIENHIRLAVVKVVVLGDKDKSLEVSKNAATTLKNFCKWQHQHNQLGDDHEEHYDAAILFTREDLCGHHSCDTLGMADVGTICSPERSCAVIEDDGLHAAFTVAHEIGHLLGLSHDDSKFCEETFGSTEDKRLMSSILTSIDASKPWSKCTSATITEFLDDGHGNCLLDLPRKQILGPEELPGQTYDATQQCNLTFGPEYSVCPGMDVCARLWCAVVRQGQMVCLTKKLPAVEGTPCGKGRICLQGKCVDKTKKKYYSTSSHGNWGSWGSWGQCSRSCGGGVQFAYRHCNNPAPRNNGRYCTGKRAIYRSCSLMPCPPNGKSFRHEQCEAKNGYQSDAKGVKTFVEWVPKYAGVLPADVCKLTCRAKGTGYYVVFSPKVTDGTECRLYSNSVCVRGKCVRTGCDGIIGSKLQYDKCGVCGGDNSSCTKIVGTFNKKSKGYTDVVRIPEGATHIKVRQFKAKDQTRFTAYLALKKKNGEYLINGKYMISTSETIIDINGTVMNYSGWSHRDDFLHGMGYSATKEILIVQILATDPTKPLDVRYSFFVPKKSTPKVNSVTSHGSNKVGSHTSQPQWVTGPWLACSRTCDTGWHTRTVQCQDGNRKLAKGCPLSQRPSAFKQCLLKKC

[2] = biological target: T2, A disintegrin and metalloproteinase with thrombospondin motifs 5 (Homo sapiens) (UniProt Q9UNA0); assay: Inhibition of human recombinant ADAMTS-5 using QTVTWPDMELPLPRNITEGEARGSVIL-TVKPIFEVSPSPL(biotinyl)K as substrate at 100 uM incubated 10 mins prior to substrate addition measured after 3 hrs by spectrophotometry
T2 sequence (whole entry): T1 sequence (Q9UNA0 whole entry)

[3] = biological target: T2, A disintegrin and metalloproteinase with thrombospondin motifs 5 (Homo sapiens); assay: Inhibition of human recombinant ADAMTS-5 using bovine articular aggrecan as substrate incubated 20 mins prior to substrate addition measured after 48 hrs by spectrophotometry
Method in brief: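 ADAMTS-5 (3.4 µL of 600 nM stock) was pre-incubated 20 min at 37 °C with compound or 4% DMSO vehicle in Tris/NaCl/CaCl₂/Brij35, pH 7.5. Bovine articular aggrecan (50 µg/mL final) was added for 48 h at 37 °C, then stopped with EDTA. Samples were bound to PVDF and digested with chondroitinase ABC and keratanase. The ARGSVIL neoepitope was detected by BC-3 ELISA with TMB, read at 450 nm.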

[4] = biological target: T3, A disintegrin and metalloproteinase with thrombospondin motifs 4 (Homo sapiens, UniProt O75173); assay: Inhibition of human recombinant ADAMTS-4 using QTVTWPDMELPLPRNITEGEARGSVIL-TVKPIFEVSPSPL(biotinyl)K as substrate incubated for 10 mins prior to substrate addition measured after 3 hrs by spectrophotometry
T3 sequence (O75173 whole entry): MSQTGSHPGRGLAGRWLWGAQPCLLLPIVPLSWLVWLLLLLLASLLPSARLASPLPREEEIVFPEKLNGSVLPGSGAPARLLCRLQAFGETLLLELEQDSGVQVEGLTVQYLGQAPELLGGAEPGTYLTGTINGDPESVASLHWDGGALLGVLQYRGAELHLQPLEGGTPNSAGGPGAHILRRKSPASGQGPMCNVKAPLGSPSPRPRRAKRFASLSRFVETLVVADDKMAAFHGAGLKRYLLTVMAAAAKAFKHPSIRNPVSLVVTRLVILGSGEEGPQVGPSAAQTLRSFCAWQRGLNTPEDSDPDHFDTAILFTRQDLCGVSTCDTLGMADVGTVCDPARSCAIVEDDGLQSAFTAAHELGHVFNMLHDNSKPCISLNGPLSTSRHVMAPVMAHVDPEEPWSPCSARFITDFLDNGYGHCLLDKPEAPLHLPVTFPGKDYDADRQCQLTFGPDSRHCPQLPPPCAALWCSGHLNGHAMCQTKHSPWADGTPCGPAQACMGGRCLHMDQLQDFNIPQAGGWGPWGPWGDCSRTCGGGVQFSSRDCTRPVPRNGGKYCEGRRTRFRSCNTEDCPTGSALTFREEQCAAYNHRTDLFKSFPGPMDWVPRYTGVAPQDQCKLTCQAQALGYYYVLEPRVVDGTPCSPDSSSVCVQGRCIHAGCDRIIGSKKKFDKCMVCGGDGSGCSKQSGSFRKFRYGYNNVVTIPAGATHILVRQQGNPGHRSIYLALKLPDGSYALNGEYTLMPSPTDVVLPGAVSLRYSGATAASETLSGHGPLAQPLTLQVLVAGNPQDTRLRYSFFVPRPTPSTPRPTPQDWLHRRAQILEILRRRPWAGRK
Method in brief: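 It was then added to streptavidin wells coated with the biotinylated 41-mer aggrecan peptide and reacted for 3 h at 37 °C. Cleavage product was detected by BC-3 anti-ARGxx ELISA with HRP and TMB, read at 450 nm.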

[5] = Solubility of the compound at 100 uM; format: physicochemical

| Structure (SMILES) | IC50 [1] | also measured |
| --- | --- | --- |
| O=C(COc1ccc(Cl)cc1)NNC(=S)NCCCCc1ccccc1 | 1 µM |  |
| O=C(NNC(=S)NCc1ccc(-c2ccccc2)cc1)C1CNc2cc(Cl)ccc2O1 (stereo not given) | 3.3 µM |  |
| CN(NC(=S)NCc1ccc(-c2ccccc2)cc1)C(=O)COc1ccc(Cl)cc1 | > 100 µM | inhibition [2]: < 30% |
| O=C(COc1ccc(Cl)cc1)NCC(S)C(=O)NCCc1ccccc1 (stereo not given) | 8.7 µM |  |
| O=C(COc1ccc(Cl)cc1)NCC(=S)NCc1ccc(-c2ccccc2)cc1 | > 100 µM | inhibition [2]: < 30% |
| O=C(NNC(=S)NCCCCC1CCCCC1)c1ccc(Cl)cc1 | 0.67 µM | inhibition [3]: Dose-dependent effect; IC50 [4]: 1.4 µM |
| O=C(COc1ccc(Cl)c(Cl)c1)NNC(=S)NCc1ccc(-c2ccccc2)cc1 | 1.2 µM |  |
| O=C(NNC(=S)NCCCCC1CCCCC1)C1CNc2cc(Cl)ccc2O1 (stereo not given) | 1.26 µM |  |
| O=C(COc1ccc(Cl)cc1)NNC(=S)N1CCC(Cc2ccccc2)CC1 | 1.6 µM |  |
| O=C(COc1ccc(Cl)cc1)NNC(=S)NCc1cccc(-c2ccccc2)c1 | 2.3 µM |  |
| O=C(Cc1nc(-c2cnccn2)no1)NNC(=S)NCCCCC1CCCCC1 | 3.1 µM |  |
| O=C(Cc1ccc(-c2ccccc2)cc1)NNC(=S)NCCc1ccc(Cl)cc1 | 5.2 µM |  |
| O=C(COc1ccccc1Cl)NNC(=S)NCc1ccc(-c2ccccc2)cc1 | 1.9 µM |  |
| CN(CCCCc1ccccc1)C(=S)NNC(=O)COc1ccc(Cl)cc1 | 1.1 µM | IC50 [4]: 1.5 µM |
| O=C(COc1ccc(-c2ccccc2)cc1)NNC(=S)NCc1ccc(-c2ccccc2)cc1 | 60 µM | solubility [5]: Insoluble |
| O=C(COc1ccc([N+](=O)[O-])cc1)NNC(=S)NCc1ccc(-c2ccccc2)cc1 | 4 µM |  |
| O=C(COc1ccc(Cl)cc1)NNC(=S)NCCc1ccccc1 | 2.8 µM |  |
| O=C(COc1ccc(Cl)cc1)NNC(=S)NCc1cccnc1 | 100 µM | inhibition [2]: 50% |
| O=C(COc1ccc2ccccc2c1)NNC(=S)NCc1ccc(-c2ccccc2)cc1 | 3.2 µM |  |
| O=C(COc1ccc(OCc2ccccc2)cc1)NNC(=S)NCc1ccc(-c2ccccc2)cc1 | 1 µM |  |
| O=C(COc1ccc(Cl)cc1)Nn1ccn(Cc2ccc(-c3ccccc3)cc2)c1=S | > 100 µM | inhibition [2]: < 30% |
| O=C(COc1ccc([N+](=O)[O-])cc1)NNC(=S)NCCCCC1CCCCC1 | 0.81 µM | IC50 [4]: 0.79 µM |
| O=C(COc1cccc2ccccc12)NNC(=S)NCc1ccc(-c2ccccc2)cc1 | 4.1 µM |  |

| Structure (SMILES) | IC50 [1] | also measured |
| --- | --- | --- |
| CN(NC(=S)NCCCCC1CCCCC1)C(=O)COc1ccc(Cl)cc1 | > 100 µM | inhibition [2]: < 30% |
| O=C(COc1ccc(Cl)cc1)NNC(=S)NCc1ccccc1-c1ccccc1 | 0.49 µM | IC50 [4]: 2.9 µM |
| O=C(COc1ccc(Cl)cc1)NNC(=S)NCCCn1ccnc1 | 1.6 µM |  |
| O=C(COc1ccc(C(F)(F)F)cc1)NNC(=S)NCCCCC1CCCCC1 | 0.54 µM | IC50 [4]: 0.61 µM |
| COc1ccc(OCC(=O)NNC(=S)NCc2ccc(-c3ccccc3)cc2)cc1 | 1.7 µM |  |
| O=C(COc1ccc(Cl)cc1)NNC(=S)NCCCc1ccccc1 | 1.4 µM | IC50 [4]: 2 µM |
| CC(=O)NNC(=S)NCCCCC1CCCCC1 | > 100 µM | inhibition [2]: < 20% |
| O=C(COc1ccc(F)cc1)NNC(=S)NCc1ccc(-c2ccccc2)cc1 | 100 µM | inhibition [2]: 49% |
| O=C(NNC(=S)NCc1ccc(-c2ccccc2)cc1)c1ccc(Cl)cc1 | 0.7 µM | IC50 [4]: 1.6 µM |
| O=C(COc1cccc(Cl)c1)NNC(=S)NCc1ccc(-c2ccccc2)cc1 | 2.1 µM |  |
| O=C(COc1cccc2ccccc12)NNC(=S)NCCCCC1CCCCC1 | 0.88 µM | IC50 [4]: 1 µM |
| O=C(COc1ccc(Cl)cc1Cl)NNC(=S)NCc1ccc(-c2ccccc2)cc1 | 1.2 µM |  |
| O=C(COc1ccc(Cl)cc1)NNC(=S)NCc1ccc(-c2ccccc2)cc1 | 1.2 µM |  |
| O=C(CNc1ccc(Cl)cc1)NNC(=S)NCc1ccc(-c2ccccc2)cc1 | 6.3 µM |  |
| O=C(Cc1ccc(-c2ccccc2)cc1)NNC(=S)NCCCCC1CCCCC1 | 0.3 µM | IC50 [4]: 0.73 µM |
| O=C(COc1ccc(C(F)(F)F)cc1)NNC(=S)NCc1ccc(-c2ccccc2)cc1 | 1.7 µM |  |
| O=C(COc1ccccc1)NNC(=S)NCCCCC1CCCCC1 | > 100 µM | inhibition [2]: < 20% |
| O=C(COc1ccc(Cl)cc1)NNC(=S)NCc1ccccc1 | 12.6 µM |  |
| CC(C)(Oc1ccc(Cl)cc1)C(=O)NNC(=S)NCc1ccc(-c2ccccc2)cc1 | 6.9 µM |  |
| O=C(COc1ccccc1)NNC(=S)NCc1ccc(-c2ccccc2)cc1 | 10 µM |  |
| COc1ccc(OCC(=O)NNC(=S)NCCCCC2CCCCC2)cc1 | > 100 µM | inhibition [2]: 50% |
| O=C(Cc1nc(-c2ccccc2)no1)NNC(=S)NCCCCC1CCCCC1 | 0.34 µM |  |
